According to ChEMBL document CHEMBL4346672, “Antimicrobial and KPC/AmpC inhibitory activity of functionalized benzosiloxaboroles” (Eur J Med Chem, 2019):
Converted amounts (≈) assume the structure as drawn. The source made the active and inactive calls. No cut-off for these calls is given here.

Tests used:
[1] = test system: Klebsiella pneumoniae; assay: Inhibition of beta lactamase SHV-12 in Klebsiella pneumoniae ATCC 700603 assessed as potentiation of ceftazidime-induced antibacterial activity by measuring ceftazidime MIC at 16 mg/L incubated for 18 hrs by broth dilution method (reference value: […] mg/L)
[2] = test system: Pseudomonas aeruginosa; assay: Antibacterial activity against Pseudomonas aeruginosa ATCC 27853 assessed as fold reduction of MIC in presence of efflux pump inhibitor PAbetaN incubated for 18 hrs microdilution method; assay type: functional
Method in brief: (§1)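 MICs determined with and without PAβN at 50 mg/L in Mueller-Hinton broth containing 1 mM MgSO₄. 2-fold serial dilutions per CLSI. Fold change taken from the paired MICs after 35 °C, 18 h.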

[3] = test system: Bordetella bronchiseptica; assay: Antibacterial activity against Bordetella bronchiseptica ATCC 4617 measured after 18 hrs by CLSI broth dilution method; assay type: functional; settings: ATCC 4617, 18 h
Method in brief: (§2)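 Broth MIC in Mueller-Hinton II broth following CLSI, compounds dissolved in DMSO. Strains subcultured twice on tryptic soy agar before testing. Growth read after 35 °C, 18 h.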

[4] = test system: Proteus mirabilis; assay: Antibacterial activity against Proteus mirabilis ATCC 12453 assessed as diameter of zone inhibition measured after 18 hrs by CLSI disc diffusion method; assay type: functional
Method in brief: (§3)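 Disc diffusion on Mueller-Hinton II agar. Compounds dissolved in DMSO. Strains stored at -80 °C and subcultured twice on tryptic soy agar before testing. Inhibition zones read after 35 °C, 18 h.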

[5] = test system: Stenotrophomonas maltophilia; assay: Antibacterial activity against Stenotrophomonas maltophilia ATCC 13637 assessed as fold reduction of MIC in presence of efflux pump inhibitor PAbetaN incubated for 18 hrs by broth microdilution method; assay type: functional; method in brief: as §1
[6] = test system: Klebsiella pneumoniae; assay: Inhibition of beta lactamase KPC-2 in Klebsiella pneumoniae 75 assessed as potentiation of ceftazidime-induced antibacterial activity by measuring ceftazidime MIC at 16 mg/L incubated for 18 hrs by broth dilution method (reference value: […] mg/L)
[7] = test system: Klebsiella pneumoniae 700603; assay: Inhibition of extended-spectrum beta lactamase in Klebsiella pneumoniae ATCC 700603 assessed as potentiation of cefotaxime-induced antibacterial activity by measuring diameter of zone inhibition at 0.3 mg incubated for 18 hrs in presence of 10 ug cefotaxime by CLSI disc diffusion method (Rvb=19 mm)
Method in brief: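 EUCAST ESBL combination disc test on Mueller-Hinton agar. Zones were compared between a ceftazidime or cefotaxime disc alone and the same disc plus agent at 0.3 mg per disc. Clavulanic acid discs at 0.01 mg per disc served as reference. Plates were incubated at 35 °C for 18 h. A difference of at least 5 mm was counted as inhibition.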

[8] = test system: Saccharomyces cerevisiae; assay: Antifungal activity against Saccharomyces cerevisiae ATCC 9763 diameter of zone inhibition incubated for 24 hrs by CLSI disc diffusion method; assay type: functional
Method in brief: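 Disc-diffusion run on Mueller-Hinton II agar with 2% glucose and 0.5 mg/L methylene blue, using compounds in DMSO. Yeast was precultured on Sabouraud dextrose agar (24–48 h, 30 °C). Zones read after 24 h at 35 °C.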

[9] = test system: Candida parapsilosis; assay: Antifungal activity against Candida parapsilosis ATCC 22019 assessed as decrease in fungal cell growth at 0.78 to 12.5 mg/L incubated for 24 hrs by CLSI broth dilution method; assay type: functional; settings: Lodderomyces parapsilosis, ATCC 22019, 24 h
Method in brief: (§4)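 Yeast broth dilution in RPMI 1640 with 2% glucose, compounds in DMSO. Yeasts pre-grown on Sabouraud dextrose agar. Growth read after 35 °C, 24 h.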

[10] = test system: Enterococcus faecium; assay: Antibacterial activity against Enterococcus faecium ATCC 6057 measured after 18 hrs by CLSI broth dilution method; assay type: functional; settings: ATCC 6057, 18 h; method in brief: as §2
[11] = test system: Klebsiella pneumoniae; settings: ATCC 13883
[12] = biological target: Class A carbapenemase KPC-2 (Escherichia coli) (UniProt A8DS27); assay: Inhibition of beta lactamase KPC-2 in Escherichia coli 76 assessed as potentiation of meropenem-induced antibacterial activity by measuring meropenem MIC at 16 mg/L incubated for 18 hrs by broth dilution method (reference value: >[…] mg/L)
[13] = test system: Escherichia coli; assay: Inhibition of beta lactamase CMY-2 in Escherichia coli 77 assessed as potentiation of ceftazidime-induced antibacterial activity by measuring ceftazidime MIC at 16 mg/L incubated for 18 hrs by broth dilution method (reference value: […] mg/L)
[14] = test system: Stenotrophomonas maltophilia; assay: Antibacterial activity against Stenotrophomonas maltophilia ATCC 13637 measured after 18 hrs by CLSI broth dilution method; assay type: functional; settings: ATCC 13637, 18 h; method in brief: as §2
[15] = test system: Enterococcus faecalis; assay: Antibacterial activity against Enterococcus faecalis ATCC 29212 assessed as diameter of zone inhibition measured after 18 hrs by CLSI disc diffusion method; assay type: functional; method in brief: as §3
[16] = test system: Klebsiella pneumoniae; assay: Inhibition of beta lactamase KPC-3 in Klebsiella pneumoniae 83 assessed as potentiation of meropenem-induced antibacterial activity by measuring meropenem MIC at 16 mg/L incubated for 18 hrs by broth dilution method (reference value: […] mg/L)
[17] = test system: Enterobacter cloacae; assay: Antibacterial activity against Enterobacter cloacae DSM 6234 measured after 18 hrs by CLSI broth dilution method; assay type: functional; settings: DSM 6234, 18 h; method in brief: as §2
[18] = test system: Candida tropicalis; assay: Antifungal activity against Candida tropicalis IBA 171 assessed as decrease in fungal cell growth at 0.78 to 12.5 mg/L incubated for 24 hrs by CLSI broth dilution method; assay type: functional; settings: IBA 171, 24 h; method in brief: as §4
[19] = test system: Candida albicans; assay: Antifungal activity against Candida albicans ATCC 90028 assessed as decrease in fungal cell growth at 0.78 to 12.5 mg/L incubated for 24 hrs by CLSI broth dilution method; assay type: functional; settings: ATCC 90028, 24 h; method in brief: as §4
[20] = test system: Stenotrophomonas maltophilia; assay: Antibacterial activity against Stenotrophomonas maltophilia ATCC 13637 assessed as diameter of zone inhibition measured after 18 hrs by CLSI disc diffusion method; assay type: functional; method in brief: as §3
[21] = test system: Serratia marcescens; assay: Antibacterial activity against Serratia marcescens ATCC 13880 measured after 18 hrs by CLSI broth dilution method; assay type: functional; settings: ATCC 13880, 18 h; method in brief: as §2
[22] = test system: Burkholderia cepacia; assay: Antibacterial activity against Burkholderia cepacia ATCC 25416 measured after 18 hrs by CLSI broth dilution method; assay type: functional; settings: ATCC 25416, 18 h; method in brief: as §2
[23] = Cytotoxicity against human MRC5 cells assessed as cell viability at 8 ug/ml incubated for 72 hrs by MTT assay; assay type: cell-based; settings: read-out: Activity
Method in brief: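 MRC-5 pd30 human fibroblasts grown in MEM with 10% FBS, 2 mM L-glutamine, penicillin/streptomycin and 1% non-essential amino acids at 37 °C, 5% CO2. Exponentially growing cells trypsinized and seeded at 8×10^3 cells/well, then dosed 18 h later with 2-fold dilutions (0.5% DMSO final) for 72 h. MTT (1 mg/ml final) added for 1 h at 37 °C, formazan dissolved in DMSO, OD read at 570 nm. Four replicates, expressed as % viable versus control.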

[24] = test system: Staphylococcus epidermidis; assay: Bactericidal activity against Staphylococcus epidermidis ATCC 12228 measured after 18 hrs by CLSI broth dilution method; assay type: functional; settings: ATCC 12228, 18 h
Method in brief: (§5)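 Strains stored at -80 °C and subcultured twice on tryptic soy agar before testing. Compounds dissolved in DMSO. […] MBC then determined per CLSI recommendations.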

[25] = test system: Staphylococcus aureus; assay: Bactericidal activity against Staphylococcus aureus ATCC 6538P measured after 18 hrs by CLSI broth dilution method; assay type: functional; method in brief: as §5

Compound	MIC [1] [µg/mL]	fold change (FC) [2]	MIC [3] [µg/mL]	diameter of the inhibition zone (DIZ) [4]	fold change (FC) [5]	MIC [6] [µg/mL]	inhibition zone (IZ) [7] [mm]	diameter of the inhibition zone (DIZ) [8]	MIC [9] [µg/mL]	MIC [10] [µg/mL]	DIZ [11]	MIC [12] [µg/mL]	MIC [14] [µg/mL]	diameter of the inhibition zone (DIZ) [15]	MIC [17] [µg/mL]	MIC [18] [µg/mL]	MIC [19] [µg/mL]	diameter of the inhibition zone (DIZ) [20]	MIC [21] [µg/mL]	MIC [22] [µg/mL]	other results
C[Si]1(C)OB(O)c2c(F)c(F)c(F)c(F)c21	64	16	100 (≈ 400 µM)	11 mm	16	64	19	35 mm	50 (≈ 200 µM)	200 (≈ 800 µM)	inactive	> 64	400 (≈ 1600 µM)	11 mm	> 400	1.56 (≈ 6.24 µM)	200 (≈ 800 µM)	25 mm	> 400	> 400	MIC [13]: 16 µg/mL; MIC [16]: 32 µg/mL
C[Si]1(C)OB(O)c2ccc(F)c(F)c21	32	32	> 400	12 mm	16	> 64	19	30 mm	12.5 (≈ 58.4 µM)	100 (≈ 467 µM)	inactive	> 64	200 (≈ 934 µM)	inactive	> 400	6.25 (≈ 29.2 µM)	100 (≈ 467 µM)	13 mm	> 400	> 400	viability at 72 h, 8 ug/ml [23]: 111%; MIC [13]: 16 µg/mL; MIC [16]: 32 µg/mL
C[Si]1(C)OB(O)c2ccc(B(O)O)cc21	64	2	> 400	inactive	8	64	19	inactive	200 (≈ 901 µM)	200 (≈ 901 µM)	inactive	> 64	400 (≈ 1800 µM)	inactive	> 400	200 (≈ 901 µM)	400 (≈ 1800 µM)	12 mm	> 400	> 400	viability at 72 h, 8 ug/ml [23]: 126%; MBC [24]: 100 µg/mL (≈ 451 µM); MIC [13]: 8 µg/mL; MIC [16]: 8 µg/mL; MBC [25]: 200 µg/mL (≈ 901 µM)
C[Si]1(C)OB(O)c2cc3c(c(F)c21)COB3O	32	8	200 (≈ 794 µM)	inactive	16	> 64	19	inactive	50 (≈ 198 µM)	50 (≈ 198 µM)	inactive	> 64	200 (≈ 794 µM)	18 mm	> 400	100 (≈ 397 µM)	100 (≈ 397 µM)	14 mm	> 400	> 400	viability at 72 h, 8 ug/ml [23]: 105%; MBC [24]: 400 µg/mL (≈ 1590 µM); MIC [13]: 16 µg/mL; MIC [16]: 32 µg/mL; MBC [25]: 400 µg/mL (≈ 1590 µM)
C[Si]1(C)OB(O)c2c(F)c3c(c(F)c21)B(O)OC3	64	8	100 (≈ 371 µM)	inactive	8	64	19	inactive	> 400	25 (≈ 92.6 µM)	inactive	> 64	50 (≈ 185 µM)	28 mm	200 (≈ 741 µM)	> 400	> 400	15 mm	400 (≈ 1480 µM)	50 (≈ 185 µM)	MIC [13]: 32 µg/mL; MIC [16]: 32 µg/mL
C[Si]1(C)OB(O)c2cc(B(O)O)cc(F)c21		2	> 400	inactive	16			inactive	100 (≈ 417 µM)	200 (≈ 834 µM)	inactive		> 400	12 mm	> 400	400 (≈ 1670 µM)	400 (≈ 1670 µM)	inactive	> 400	> 400	MBC [24]: 400 µg/mL (≈ 1670 µM); MBC [25]: 400 µg/mL (≈ 1670 µM)
